Measured values as given in ChEMBL document CHEMBL1765009, “Novel hydrazine molecules as tools to understand the flexibility of vascular adhesion protein-1 ligand-binding site: toward more selective inhibitors” (J Med Chem, 2011).

What was measured:
[1] = Selectivity ratio, ratio of IC50 for rat liver MAO-A/MAO-B to IC50 for human recombinant VAP-1
[2] = molecular target: T1, Amine oxidase [copper-containing] 3 (Homo sapiens, UniProt Q16853); assay: Inhibition of human recombinant VAP-1 expressed in CHO cells after 30 mins by coupled colorimetric method; format: cell-based
T1 sequence (Q16853 whole entry): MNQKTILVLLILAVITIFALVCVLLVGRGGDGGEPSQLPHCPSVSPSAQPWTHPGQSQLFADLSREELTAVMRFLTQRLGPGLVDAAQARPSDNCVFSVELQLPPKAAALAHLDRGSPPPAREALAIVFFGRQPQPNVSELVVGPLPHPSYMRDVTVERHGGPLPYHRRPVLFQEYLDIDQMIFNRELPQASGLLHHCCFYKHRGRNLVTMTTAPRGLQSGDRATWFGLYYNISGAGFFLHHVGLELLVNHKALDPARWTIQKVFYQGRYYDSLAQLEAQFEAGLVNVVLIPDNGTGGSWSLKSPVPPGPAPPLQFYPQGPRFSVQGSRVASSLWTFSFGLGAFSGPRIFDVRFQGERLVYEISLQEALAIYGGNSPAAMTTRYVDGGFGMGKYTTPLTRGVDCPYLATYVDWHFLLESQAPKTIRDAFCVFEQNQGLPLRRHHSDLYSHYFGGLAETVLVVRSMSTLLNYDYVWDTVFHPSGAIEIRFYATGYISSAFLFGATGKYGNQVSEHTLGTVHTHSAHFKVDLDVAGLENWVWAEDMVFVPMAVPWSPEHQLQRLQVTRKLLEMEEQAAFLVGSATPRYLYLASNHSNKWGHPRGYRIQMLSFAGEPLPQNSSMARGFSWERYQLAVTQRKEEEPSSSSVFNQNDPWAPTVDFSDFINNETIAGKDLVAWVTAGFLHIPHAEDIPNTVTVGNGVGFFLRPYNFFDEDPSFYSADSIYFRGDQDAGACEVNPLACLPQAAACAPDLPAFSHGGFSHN
How it was run: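 Enzyme source: clarified lysate of CHO cells stably transfected with full-length human VAP-1 cDNA. The lysate was made in 150 mM NaCl, 10 mM Tris pH 7.2, 1.5 mM MgCl2 and 1% NP40 at 4 °C overnight. Reaction started with 1 mM benzylamine, 1 h at 37 °C, A490 read. IC50 given as mean ± SEM of 2–4 experiments.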

[3] = molecular target: T2, Monoamine oxidase (Rattus norvegicus, UniProt P19643+P21396); assay: Inhibition of rat liver MAO-A/MAO-B after 30 mins by coupled colorimetric method
T2 sequence (P19643 whole entry): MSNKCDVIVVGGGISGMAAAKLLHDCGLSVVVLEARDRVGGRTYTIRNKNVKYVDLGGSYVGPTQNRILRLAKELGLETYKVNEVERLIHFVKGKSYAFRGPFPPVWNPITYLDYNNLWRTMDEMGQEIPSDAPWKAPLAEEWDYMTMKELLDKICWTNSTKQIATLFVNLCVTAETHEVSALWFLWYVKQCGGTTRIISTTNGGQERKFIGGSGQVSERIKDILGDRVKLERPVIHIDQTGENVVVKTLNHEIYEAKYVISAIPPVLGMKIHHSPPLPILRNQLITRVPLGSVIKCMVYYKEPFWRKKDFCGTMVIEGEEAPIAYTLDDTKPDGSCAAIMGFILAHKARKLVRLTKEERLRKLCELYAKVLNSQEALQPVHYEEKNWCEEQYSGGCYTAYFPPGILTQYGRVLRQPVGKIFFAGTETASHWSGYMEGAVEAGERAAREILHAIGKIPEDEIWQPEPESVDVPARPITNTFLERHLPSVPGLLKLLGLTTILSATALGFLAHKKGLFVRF
T2 sequence (P21396 whole entry): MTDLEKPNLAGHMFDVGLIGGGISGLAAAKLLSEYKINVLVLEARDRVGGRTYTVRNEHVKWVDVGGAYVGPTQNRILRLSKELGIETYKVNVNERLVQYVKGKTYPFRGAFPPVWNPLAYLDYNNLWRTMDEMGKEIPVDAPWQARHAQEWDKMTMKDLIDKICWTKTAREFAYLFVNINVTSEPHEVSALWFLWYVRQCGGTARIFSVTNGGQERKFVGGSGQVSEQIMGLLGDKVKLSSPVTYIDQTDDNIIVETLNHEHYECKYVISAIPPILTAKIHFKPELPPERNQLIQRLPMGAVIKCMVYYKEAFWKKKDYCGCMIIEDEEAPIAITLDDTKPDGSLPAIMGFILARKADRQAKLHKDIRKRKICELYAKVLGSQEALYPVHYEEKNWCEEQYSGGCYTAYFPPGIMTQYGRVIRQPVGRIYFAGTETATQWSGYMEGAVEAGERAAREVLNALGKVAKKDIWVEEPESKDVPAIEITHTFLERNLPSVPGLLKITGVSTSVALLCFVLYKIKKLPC
How it was run: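 Enzyme source: mitochondrial fraction from rat liver (MAO A plus MAO B), homogenized in 0.1 M phosphate pH 7.4 and isolated by differential centrifugation. Coupled HRP/4-aminoantipyrine colorimetric assay with 1 mM vanillic acid as chromogen. Inhibitor (1 nM–50 µM) was preincubated 30 min at 37 °C, then tyramine added (0.5 mM final), 1 h at 37 °C, A490 read. IC50 given as mean ± SEM of 2–4 experiments.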

In the case of `NN[C@@H](c1ccccc1)[C@H](O)c1ccccc1` (relative stereo), the Ratio IC50 [1] is reported as 0.7, the IC50 [2] is reported as 50000 nM and the IC50 [3] is reported as 34000 nM.
Work on `CN(N)[C@@H](c1ccccc1)[C@H](O)c1ccccc1` yielded a Ratio IC50 [1] of 250, an IC50 [2] of 280 nM and an IC50 [3] of 70000 nM.
`CCCC(NN)C(O)c1ccccc1` (mixture of isomers) gave a Ratio IC50 [1] of 9, an IC50 [2] of 1200 nM and an IC50 [3] of 11000 nM.
With `CN(N)[C@H](c1ccccc1)[C@H](O)c1ccccc1` the Ratio IC50 [1] was 90, the IC50 [2] was 1060 nM and the IC50 [3] was 99000 nM.
`CN(N)[C@H](c1ccccc1)[C@@H](O)c1ccccc1` gave a Ratio IC50 [1] of 320, an IC50 [2] of 330 nM and an IC50 [3] of 105000 nM.
Compound `NNC[C@H](O)c1ccccc1` has a Ratio IC50 [1] of 250, an IC50 [2] of 40 nM and an IC50 [3] of 9900 nM.
Compound `NNC[C@@H](O)c1ccccc1` has a Ratio IC50 [1] of 65, an IC50 [2] of 150 nM and an IC50 [3] of 9800 nM.
Work on `CN(N)[C@@H](c1ccccc1)[C@@H](O)c1ccccc1` yielded a Ratio IC50 [1] of 72, an IC50 [2] of 1180 nM and an IC50 [3] of 85000 nM.
